Reference: ChEMBL document CHEMBL4321831, “Vaccine Adjuvants Derivatized from Momordica Saponins I and II” (J Med Chem, 2019)
Calls of active or inactive are those of the source. The rule behind the calls is not given here.

Experiments:
Mus musculus [1] = assay: Immuno-adjuvant activity in OVA-immunized BALB/c mouse assessed as potentiation of antibody response to OVA by measuring increase in serum anti-OVA IgG1 activity at 100 ug, sc administered immediately and on day 14, 28 and measured at week 2 to 4 by ELISA; format: functional, organism-based
How it was run: (§1)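 Female BALB/c mice (8–10 weeks, six per group) got sc OVA (20 μg) plus adjuvant (100 μg) on days 0, 14 and 28. Tail-vein serum was taken before each dose and 2 weeks after the last. ELISA plates were coated with OVA (0.1 μg/mL) in borate-buffered saline, pH 8.2. Serial 2-fold serum dilutions were run in duplicate, detected with HRP anti-mouse IgG/IgG1/IgG2a and o-phenylenediamine, and read at 490 nm.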

Mus musculus [2] = assay: Immuno-adjuvant activity in OVA-immunized BALB/c mouse assessed as potentiation of antibody response to OVA by measuring serum anti-OVA IgG2a level at 100 ug, sc administered immediately and on day 14, 28 and measured at week 6 by ELISA (reference value: 0.1 ug/ml); format: functional; how it was run: as §1
Mus musculus [3] = assay: Immuno-adjuvant activity in OVA-immunized BALB/c mouse assessed as potentiation of antibody response to OVA by measuring serum anti-OVA IgG2a activity at 100 ug, sc administered immediately and on day 14, 28 and measured at week 2 by ELISA; format: functional, organism-based; how it was run: as §1
Mus musculus [4] = assay: Immuno-adjuvant activity in recombinant Porphyromonas gingivalis HagB-immunized BALB/c mouse assessed as potentiation of antibody response to rHagB by measuring increase in serum anti-rHagB IgG activity at 100 ug, sc administered immediately and on day 14, 28 and measured at week 6 by ELISA; format: functional, organism-based
Mus musculus [5] = assay: Immuno-adjuvant activity in OVA-immunized BALB/c mouse assessed as potentiation of antibody response to OVA by measuring increase in serum anti-OVA IgG2a activity at 100 ug, sc administered immediately and on day 14, 28 and measured at week 4 to 6 by ELISA; format: functional, organism-based; how it was run: as §1
Mus musculus [6] = assay: Immuno-adjuvant activity in OVA-immunized BALB/c mouse assessed as potentiation of antibody response to OVA by measuring serum anti-OVA IgG1 level at 100 ug, sc administered immediately and on day 14, 28 and measured at week 6 by ELISA (reference value: 113 +/- 37 ug/ml); format: functional; how it was run: as §1
Mus musculus [7] = assay: Immuno-adjuvant activity in recombinant Porphyromonas gingivalis HagB-immunized BALB/c mouse assessed as potentiation of antibody response to rHagB by measuring increase in serum anti-rHagB IgG1 activity at 100 ug, sc administered immediately and on day 14, 28 and measured at week 2 to 4 by ELISA; format: functional, organism-based
Mus musculus [8] = assay: Immuno-adjuvant activity in OVA-immunized BALB/c mouse assessed as potentiation of antibody response to OVA by measuring increase in serum anti-OVA IgG activity at 100 ug, sc administered immediately and on day 14, 28 and measured at week 2 to 4 by ELISA; format: functional, organism-based; how it was run: as §1
Mus musculus [9] = assay: Immuno-adjuvant activity in OVA-immunized BALB/c mouse assessed as potentiation of antibody response to OVA by measuring ratio of serum anti-OVA IgG2a to serum anti-OVA IG1 level at 100 ug, sc administered immediately and on day 14, 28 and measured at week 6 by ELISA; format: functional
[10] = Toxicity in OVA-immunized BALB/c mouse assessed as changes in body weight at 100 ug, sc administered immediately and on day 14, 28 and measured at week 6; format: organism-based; settings: in vivo
How it was run: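 Female BALB/c mice (8–10 weeks, six per group) received sc OVA (20 μg) with adjuvant (100 μg) on days 0, 14 and 28. Body weight was recorded before each immunization and 2 weeks after the final one.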

Mus musculus [11] = assay: Immuno-adjuvant activity in OVA-immunized BALB/c mouse assessed as potentiation of antibody response to OVA by measuring serum anti-OVA IgG activity at 100 ug, sc administered immediately and on day 14, 28 and measured at week 6 by ELISA; format: functional, organism-based; how it was run: as §1
Mus musculus [12] = assay: Immuno-adjuvant activity in recombinant Porphyromonas gingivalis HagB-immunized BALB/c mouse assessed as potentiation of antibody response to rHagB by measuring serum anti-rHagB IgG1 activity at 100 ug, sc administered immediately and on day 14, 28 and measured at week 6 by ELISA; format: functional, organism-based
Mus musculus [13] = assay: Immuno-adjuvant activity in recombinant Porphyromonas gingivalis HagB-immunized BALB/c mouse assessed as potentiation of antibody response to rHagB by measuring increase in serum anti-rHagB IgG activity at 100 ug, sc administered immediately and on day 14, 28 and measured at week 2 to 4 by ELISA; format: functional, organism-based
[14] = Acute toxicity in BALB/c mouse assessed as lesion formation at 100 to 2000 ug, sc measured at day 7 post injection; format: organism-based; settings: in vivo
How it was run: (§2)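 Female BALB/c mice, 10 weeks old, 5 per group, given a single subcutaneous injection in the neck of adjuvant in 0.1 mL PBS at doses from 100 to 5000 μg, with untreated controls. Survival was counted 5 days after injection. Surviving mice were checked through day 7 for fur condition, behaviour, lethargy and lesion formation.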

Mus musculus [15] = assay: Immuno-adjuvant activity in OVA-immunized BALB/c mouse assessed as potentiation of antibody response to OVA by measuring increase in serum anti-OVA IgG activity at 100 ug, sc administered immediately and on day 14, 28 and measured at week 2 to 6 by ELISA; format: functional, organism-based; how it was run: as §1
[16] = Acute toxicity in BALB/c mouse assessed as mouse survival at 100 to 2000 ug, sc measured after 5 days; format: organism-based; settings: in vivo; how it was run: as §2
Mus musculus [17] = assay: Immuno-adjuvant activity in recombinant Porphyromonas gingivalis HagB-immunized BALB/c mouse assessed as potentiation of antibody response to rHagB by measuring increase in serum anti-rHagB IgG2a activity at 100 ug, sc administered immediately and on day 14, 28 and measured at week 2 to 6 by ELISA; format: functional, organism-based
[18] = Acute toxicity in BALB/c mouse assessed as lethargy at 100 to 2000 ug, sc measured at day 7 post injection; format: organism-based; settings: in vivo; how it was run: as §2
[19] = Acute toxicity in BALB/c mouse assessed as normal animal behaviour with healthy fur at 100 to 2000 ug, sc measured at day 5 post injection; format: organism-based; settings: in vivo; how it was run: as §2
Mus musculus [20] = assay: Immuno-adjuvant activity in OVA-immunized BALB/c mouse assessed as potentiation of antibody response to OVA by measuring increase in serum anti-OVA IgG1 activity at 100 ug, sc administered immediately and on day 14, 28 and measured at week 6 by ELISA; format: functional, organism-based; how it was run: as §1
[21] = Acute toxicity in BALB/c mouse assessed as mouse survival at 5000 ug, sc measured after 5 days; format: organism-based; settings: in vivo; how it was run: as §2
Mus musculus [22] = assay: Immuno-adjuvant activity in recombinant Porphyromonas gingivalis HagB-immunized BALB/c mouse assessed as potentiation of antibody response to rHagB by measuring serum anti-rHagB IgG2a activity at 100 ug, sc administered immediately and on day 14, 28 and measured at week 6 by ELISA; format: functional, organism-based
Mus musculus [23] = assay: Immuno-adjuvant activity in recombinant Porphyromonas gingivalis HagB-immunized BALB/c mouse assessed as potentiation of antibody response to rHagB by measuring increase in serum anti-rHagB IgG2a activity at 100 ug, sc administered immediately and on day 14, 28 and measured at week 2 to 4 by ELISA; format: functional, organism-based
Mus musculus [24] = assay: Immuno-adjuvant activity in OVA-immunized BALB/c mouse assessed as potentiation of antibody response to OVA by measuring increase in serum anti-OVA IgG activity at 100 ug, sc administered immediately and on day 14, 28 and measured at week 4 to 6 by ELISA; format: functional, organism-based; how it was run: as §1
[25] = Acute toxicity in BALB/c mouse assessed as mouse survival at 100 to 200 ug, sc measured after 5 days; format: organism-based; settings: in vivo; how it was run: as §2

Compound | Activity (Mus musculus [1]) | Activity (Mus musculus [2]) | Activity (Mus musculus [3]) | Activity (Mus musculus [4]) | Activity (Mus musculus [5]) | Activity (Mus musculus [6]) | Activity (Mus musculus [7]) | Ratio (Mus musculus [9]) | Activity [10] | Activity (Mus musculus [12]) | Activity (Mus musculus [13]) | Activity (Mus musculus [15]) | Activity (Mus musculus [20]) | further results
C[C@@H]1O[C@@H](O[C@H]2[C@H](O)[C@@H](C(=O)O)O[C@@H](O[C@H]3CC[C@]4(C)[C@H]5CC=C6[C@H]7CC(C)(C)CC[C@]7(C(=O)O[C@@H]7O[C@H](C)[C@H](O)[C@H](O)[C@H]7O[C@@H]7O[C@@H](C)[C@H](O[C@@H]8OC[C@@H](O)[C@H](O)[C@H]8O)[C@@H](O[C@@H]8O[C@H](CO)[C@@H](O)[C@H](O[C@@H]9OC[C@@H](O)[C@H](O)[C@H]9O)[C@H]8O)[C@H]7O)[C@H](O)C[C@@]6(C)[C@]5(C)CC[C@H]4[C@]3(C)C=O)[C@@H]2O[C@@H]2O[C@H](CO)[C@H](O)[C@H](O)[C@H]2O)[C@H](O)[C@H](O)[C@H]1O | Active | 0.1 µg/mL | inactive | inactive | inactive | 262 µg/mL | Active | <0.001 | Non-Toxic | inactive | Active | – | – | Activity (Mus musculus [8]): Active; Activity (Mus musculus [11]): inactive
CCCCCCCCCCCCNC(=O)[C@H]1O[C@@H](O[C@H]2CC[C@]3(C)[C@H]4CC=C5[C@H]6CC(C)(C)CC[C@]6(C(=O)O[C@@H]6O[C@H](C)[C@H](O)[C@H](O)[C@H]6O[C@@H]6O[C@@H](C)[C@H](O[C@@H]7OC[C@@H](O)[C@H](O)[C@H]7O)[C@@H](O[C@@H]7O[C@H](CO)[C@@H](O)[C@H](O[C@@H]8OC[C@@H](O)[C@H](O)[C@H]8O)[C@H]7O)[C@H]6O)CC[C@@]5(C)[C@]4(C)CC[C@H]3[C@]2(C)C=O)[C@H](O[C@@H]2O[C@H](CO)[C@H](O)[C@H](O)[C@H]2O)[C@@H](O[C@@H]2O[C@@H](C)[C@H](O)[C@@H](O)[C@H]2O)[C@@H]1O | Active | 208 µg/mL | inactive | Active | Active | 713 µg/mL | Active | 0.312 | Non-Toxic | inactive | Active | Active | Active | Activity [14]: Non-Toxic; survival at 120 h [16]: 100%; Activity (Mus musculus [17]): Active; Activity [18]: Non-Toxic; Activity [19]: Non-Toxic; survival at 120 h [21]: 0%
CCCCCCCCCCCCNC(=O)[C@H]1O[C@@H](O[C@H]2CC[C@]3(C)[C@H]4CC=C5[C@H]6CC(C)(C)CC[C@]6(C(=O)O[C@@H]6O[C@H](C)[C@H](O)[C@H](O)[C@H]6O[C@@H]6O[C@@H](C)[C@H](O[C@@H]7OC[C@@H](O)[C@H](O)[C@H]7O)[C@@H](O[C@@H]7O[C@H](CO)[C@@H](O)[C@H](O[C@@H]8OC[C@@H](O)[C@H](O)[C@H]8O)[C@H]7O)[C@H]6O)[C@H](O)C[C@@]5(C)[C@]4(C)CC[C@H]3[C@]2(C)C=O)[C@H](O[C@@H]2O[C@H](CO)[C@H](O)[C@H](O)[C@H]2O)[C@@H](O[C@@H]2O[C@@H](C)[C@H](O)[C@@H](O)[C@H]2O)[C@@H]1O | Active | 1 µg/mL | inactive | inactive | inactive | 869 µg/mL | Active | <0.001 | Non-Toxic | inactive | Active | – | Active | Activity (Mus musculus [22]): inactive; Activity (Mus musculus [23]): Active; Activity (Mus musculus [24]): Active
C[C@@H]1O[C@@H](O[C@H]2[C@H](O)[C@@H](C(=O)O)O[C@@H](O[C@H]3CC[C@]4(C)[C@H]5CC=C6[C@H]7CC(C)(C)CC[C@]7(C(=O)O[C@@H]7O[C@H](C)[C@H](O)[C@H](O)[C@H]7O[C@@H]7O[C@@H](C)[C@H](O[C@@H]8OC[C@@H](O)[C@H](O)[C@H]8O)[C@@H](O[C@@H]8O[C@H](CO)[C@@H](O)[C@H](O[C@@H]9OC[C@@H](O)[C@H](O)[C@H]9O)[C@H]8O)[C@H]7O)CC[C@@]6(C)[C@]5(C)CC[C@H]4[C@]3(C)C=O)[C@@H]2O[C@@H]2O[C@H](CO)[C@H](O)[C@H](O)[C@H]2O)[C@H](O)[C@H](O)[C@H]1O | Active | 0.2 µg/mL | inactive | inactive | inactive | 233 µg/mL | Active | <0.001 | Non-Toxic | inactive | Active | inactive | – | –
CC1(C)CC[C@]2(C(=O)O[C@@H]3O[C@H](CO)[C@@H](O)[C@H](O[C@@H]4O[C@H](CO)[C@@H](O)[C@H](O[C@@H]5O[C@H](CO)[C@@H](O)[C@H](O[C@@H]6O[C@H](CO)[C@@H](O)[C@H](O[C@@H]7O[C@H](CO)[C@@H](O)[C@H](O)[C@H]7O)[C@H]6O)[C@H]5O)[C@H]4O)[C@H]3O)[C@H](O)C[C@]3(C)C(=CC[C@@H]4[C@@]5(C)CC[C@H](O[C@@H]6O[C@H](CO)[C@@H](O)[C@H](O[C@@H]7O[C@H](CO)[C@@H](O)[C@H](O[C@@H]8O[C@H](CO)[C@@H](O)[C@H](O)[C@H]8O)[C@H]7O)[C@H]6O)[C@@](C)(C=O)[C@@H]5CC[C@]43C)[C@H]2C1 | – | – | – | – | – | – | – | – | – | – | – | – | – | survival at 120 h [25]: 0%
